Test results reported in ChEMBL document CHEMBL4265973, “Broad-spectrum antibacterial amphiphilic aminoglycosides: A new focus on the structure of the lipophilic groups extends the series of active dialkyl neamines” (Eur J Med Chem, 2018).
≈ marks a conversion by molar mass, not a printed value.

How the values were obtained:
Acinetobacter lwoffii [1] = assay: Antibacterial activity against Acinetobacter lwoffii AI.88-483 harboring APH3'-6A by microdilution assay; format: functional
How it was run: (§1)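 Broth microdilution MIC per CLSI recommendations, fresh culture in cation-adjusted Mueller-Hinton broth, starting inoculum 10^6 cells.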

Klebsiella pneumoniae = assay: Antibacterial activity against Klebsiella pneumoniae 700603 by microdilution assay; format: functional
How it was run: (§2)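 Broth microdilution per CLSI recommendations, using a fresh culture in cation-adjusted Mueller-Hinton broth (CA-MHB) and a starting inoculum of 10^6 cells; the MIC is the value read.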

Escherichia coli [2] = assay: Antibacterial activity against Escherichia coli PAZ505H8101 harboring AAC6'-1B by microdilution assay; format: functional; how it was run: as §1
Staphylococcus aureus [3] = assay: Antibacterial activity against Staphylococcus aureus SA-1 expressing NorA pump by microdilution assay
Escherichia coli [4] = assay: Antibacterial activity against Escherichia coli L8058.1 harboring ANT2'-1A by microdilution assay; format: functional; how it was run: as §1
[5] = Cytotoxicity against mouse J774 cells assessed as cell viability at 10 uM after 24 hrs by MTT assay relative to control; format: cell-based; settings: J774 cells, read-out: Activity
How it was run: (§3)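 Murine J774 macrophages are exposed for 24 h to compound at 10 or 30 µM, then given 0.2 mg/mL MTT for 1 h. The reaction is stopped with DMSO and OD read at 570 nm; viability is metabolic activity as % of control. The number of independent experiments is given per value.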

Pseudomonas aeruginosa [6] = assay: Antibacterial activity against Pseudomonas aeruginosa PA22 harboring surexp MexXY by microdilution assay; format: functional; how it was run: as §1
Staphylococcus aureus [7] = assay: Antibacterial activity against Staphylococcus aureus ATCC 25923 by microdilution assay; format: functional; how it was run: as §1
Pseudomonas aeruginosa [8] = assay: Antibacterial activity against Pseudomonas aeruginosa FO3 harboring AAC6'-2A by microdilution assay; format: functional; how it was run: as §1
Acinetobacter lwoffii [9] = assay: Antibacterial activity against Acinetobacter lwoffii ATCC 17925 by microdilution assay; format: functional; how it was run: as §2
Pseudomonas aeruginosa [10] = assay: Antibacterial activity against Pseudomonas aeruginosa PA406 harboring triABC deletion mutant by microdilution assay; format: functional; how it was run: as §1
[11] = Cytotoxicity against mouse J774 cells assessed as cell viability at 30 uM after 24 hrs by MTT assay relative to control; format: cell-based; settings: J774 cells, read-out: Activity; how it was run: as §3
Pseudomonas aeruginosa [12] = assay: Antibacterial activity against Pseudomonas aeruginosa ATCC 27853 by microdilution assay; format: functional; how it was run: as §2
Escherichia coli [13] = assay: microbe, parasite or virus in culture; settings: ATCC 25922
Staphylococcus aureus [14] = assay: Antibacterial activity against methicillin-resistant Staphylococcus aureus ATCC 33592 by microdilution assay; format: functional; how it was run: as §1

Compound	MIC (Acinetobacter lwoffii [1])	MIC (Klebsiella pneumoniae)	MIC (Escherichia coli [2])	MIC (Staphylococcus aureus [3])	MIC (Escherichia coli [4])	viability at 24 h, 10 µM [5]	MIC (Pseudomonas aeruginosa [6])	MIC (Staphylococcus aureus [7])	MIC (Pseudomonas aeruginosa [8])	MIC (Acinetobacter lwoffii [9])	MIC (Pseudomonas aeruginosa [10])	viability at 24 h, 30 µM [11]	MIC (Pseudomonas aeruginosa [12])	MIC (Escherichia coli [13])	MIC (Staphylococcus aureus [14])
CCCCCCCO[C@@H]1[C@@H](O)[C@H](O[C@H]2O[C@H](CN)[C@@H](O)[C@H](O)[C@H]2N)[C@@H](N)C[C@H]1N	> 128 µg/mL	> 128 µg/mL	> 128 µg/mL	> 128 µg/mL	> 128 µg/mL	84.3%	> 128 µg/mL	> 128 µg/mL	> 128 µg/mL	64 µg/mL (≈ 152 µM)	> 128 µg/mL	71.3%	> 128 µg/mL	> 128 µg/mL	> 128 µg/mL
CCCCCCCCCCCO[C@@H]1[C@@H](N)[C@@H](O[C@H]2[C@H](O)[C@@H](OCCCCCCCCCCC)[C@H](N)C[C@@H]2N)O[C@H](CN)[C@H]1O	32 µg/mL (≈ 50.7 µM)	32 µg/mL (≈ 50.7 µM)	16 µg/mL (≈ 25.4 µM)	8 µg/mL (≈ 12.7 µM)	16 µg/mL (≈ 25.4 µM)	81.7%	16 µg/mL (≈ 25.4 µM)	8 µg/mL (≈ 12.7 µM)	16 µg/mL (≈ 25.4 µM)	32 µg/mL (≈ 50.7 µM)	16 µg/mL (≈ 25.4 µM)	14.1%	16 µg/mL (≈ 25.4 µM)	4 µg/mL (≈ 6.34 µM)	64 µg/mL (≈ 101 µM)
NC[C@H]1O[C@H](O[C@H]2[C@H](O)[C@@H](OCc3ccc4ccccc4c3)[C@H](N)C[C@@H]2N)[C@H](N)[C@@H](OCc2ccc3ccccc3c2)[C@@H]1O	–	–	–	–	–	–	–	–	–	–	–	75.7%	–	–	–
NC[C@@H]1O[C@H](O[C@H]2[C@@H](O)[C@H](O[C@@H]3[C@@H](O)[C@H](N)C[C@H](N)[C@H]3O[C@H]3O[C@H](CN)[C@@H](O)[C@H](O)[C@H]3N)O[C@@H]2CO)[C@H](N)[C@@H](O)[C@@H]1O [FRAMYCETIN]	64 to 128 µg/mL (≈ 104 to 208 µM)	4 to 8 µg/mL (≈ 6.51 to 13 µM)	4 µg/mL (≈ 6.51 µM)	0.5 to 1 µg/mL (≈ 0.813 to 1.63 µM)	1 µg/mL (≈ 1.63 µM)	–	32 to 64 µg/mL (≈ 52.1 to 104 µM)	1 to 2 µg/mL (≈ 1.63 to 3.25 µM)	128 µg/mL (≈ 208 µM)	< 0.25 µg/mL	2 to 4 µg/mL (≈ 3.25 to 6.51 µM)	–	64 µg/mL (≈ 104 µM)	2 µg/mL (≈ 3.25 µM)	> 128 µg/mL
NC[C@H]1O[C@H](O[C@H]2[C@H](O)[C@@H](O)[C@H](N)C[C@@H]2N)[C@H](N)[C@@H](O)[C@@H]1O [NEAMINE]	> 128 µg/mL	32 µg/mL (≈ 99.3 µM)	> 128 µg/mL	8 µg/mL (≈ 24.8 µM)	32 µg/mL (≈ 99.3 µM)	–	> 128 µg/mL	16 to 32 µg/mL (≈ 49.6 to 99.3 µM)	> 128 µg/mL	0.5 µg/mL (≈ 1.55 µM)	64 µg/mL (≈ 199 µM)	–	> 128 µg/mL	32 µg/mL (≈ 99.3 µM)	> 128 µg/mL
CCCCCCCO[C@@H]1[C@@H](N)[C@@H](O[C@H]2[C@H](O)[C@@H](OCCCCCCC)[C@H](N)C[C@@H]2N)O[C@H](CN)[C@H]1O	> 128 µg/mL	64 µg/mL (≈ 123 µM)	16 µg/mL (≈ 30.8 µM)	8 µg/mL (≈ 15.4 µM)	32 µg/mL (≈ 61.7 µM)	96.3%	16 µg/mL (≈ 30.8 µM)	8 µg/mL (≈ 15.4 µM)	8 µg/mL (≈ 15.4 µM)	32 µg/mL (≈ 61.7 µM)	4 µg/mL (≈ 7.71 µM)	79.9%	32 µg/mL (≈ 61.7 µM)	32 µg/mL (≈ 61.7 µM)	8 µg/mL (≈ 15.4 µM)
NC[C@H]1O[C@H](O[C@H]2[C@H](O)[C@@H](OCCCCc3ccc4ccccc4c3)[C@H](N)C[C@@H]2N)[C@H](N)[C@@H](OCCCCc2ccc3ccccc3c2)[C@@H]1O	> 128 µg/mL	32 µg/mL (≈ 46.6 µM)	4 µg/mL (≈ 5.82 µM)	2 to 4 µg/mL (≈ 2.91 to 5.82 µM)	8 µg/mL (≈ 11.6 µM)	–	8 µg/mL (≈ 11.6 µM)	2 µg/mL (≈ 2.91 µM)	8 µg/mL (≈ 11.6 µM)	2 µg/mL (≈ 2.91 µM)	8 µg/mL (≈ 11.6 µM)	–	4 µg/mL (≈ 5.82 µM)	8 µg/mL (≈ 11.6 µM)	2 µg/mL (≈ 2.91 µM)
CCCCCCCCCO[C@@H]1[C@@H](N)[C@@H](O[C@H]2[C@H](O)[C@@H](O)[C@H](N)C[C@@H]2N)O[C@H](CN)[C@H]1OCCCCCCCCC	32 µg/mL (≈ 55.7 µM)	16 to 32 µg/mL (≈ 27.8 to 55.7 µM)	4 to 8 µg/mL (≈ 6.96 to 13.9 µM)	4 µg/mL (≈ 6.96 µM)	8 µg/mL (≈ 13.9 µM)	–	8 to 16 µg/mL (≈ 13.9 to 27.8 µM)	4 µg/mL (≈ 6.96 µM)	8 to 16 µg/mL (≈ 13.9 to 27.8 µM)	4 to 8 µg/mL (≈ 6.96 to 13.9 µM)	8 to 16 µg/mL (≈ 13.9 to 27.8 µM)	–	8 to 16 µg/mL (≈ 13.9 to 27.8 µM)	4 to 8 µg/mL (≈ 6.96 to 13.9 µM)	4 µg/mL (≈ 6.96 µM)
CCCCCCCCCCCO[C@@H]1[C@@H](O)[C@H](O[C@H]2O[C@H](CN)[C@@H](O)[C@H](O)[C@H]2N)[C@@H](N)C[C@H]1N	> 128 µg/mL	> 128 µg/mL	> 128 µg/mL	8 µg/mL (≈ 16.8 µM)	> 128 µg/mL	74.7%	> 128 µg/mL	32 µg/mL (≈ 67.1 µM)	> 128 µg/mL	64 µg/mL (≈ 134 µM)	16 µg/mL (≈ 33.6 µM)	83.4%	> 128 µg/mL	> 128 µg/mL	8 µg/mL (≈ 16.8 µM)
CCCCCCCCCCCO[C@@H]1[C@@H](N)[C@@H](O[C@H]2[C@H](O)[C@@H](O)[C@H](N)C[C@@H]2N)O[C@H](CN)[C@H]1O	> 128 µg/mL	> 128 µg/mL	32 µg/mL (≈ 67.1 µM)	16 µg/mL (≈ 33.6 µM)	32 µg/mL (≈ 67.1 µM)	81.8%	> 128 µg/mL	16 µg/mL (≈ 33.6 µM)	> 128 µg/mL	32 µg/mL (≈ 67.1 µM)	4 to 8 µg/mL (≈ 8.39 to 16.8 µM)	77.1%	> 128 µg/mL	64 µg/mL (≈ 134 µM)	16 µg/mL (≈ 33.6 µM)
GENTAMICIN	2 µg/mL	4 to 8 µg/mL	1 µg/mL	–	64 µg/mL	–	4 µg/mL	0.25 to 0.5 µg/mL	> 128 µg/mL	< 0.25 µg/mL	< 0.25 µg/mL	–	1 µg/mL	–	1 µg/mL
NCC[C@H](O)C(=O)N[C@@H]1C[C@H](N)[C@@H](O[C@H]2O[C@H](CN)[C@@H](O)[C@H](O)[C@H]2O)[C@H](O)[C@H]1O[C@H]1O[C@H](CO)[C@@H](O)[C@H](N)[C@H]1O [AMIKACIN]	128 µg/mL (≈ 219 µM)	1 µg/mL (≈ 1.71 µM)	64 µg/mL (≈ 109 µM)	2 µg/mL (≈ 3.42 µM)	8 µg/mL (≈ 13.7 µM)	–	8 µg/mL (≈ 13.7 µM)	4 µg/mL (≈ 6.83 µM)	8 µg/mL (≈ 13.7 µM)	< 0.25 µg/mL	1 µg/mL (≈ 1.71 µM)	–	2 to 4 µg/mL (≈ 3.42 to 6.83 µM)	4 µg/mL (≈ 6.83 µM)	8 to 16 µg/mL (≈ 13.7 to 27.3 µM)
NC[C@H]1O[C@H](O[C@H]2[C@H](O)[C@@H](O[C@H]3O[C@H](CO)[C@@H](O)[C@H](N)[C@H]3O)[C@H](N)C[C@@H]2N)[C@H](N)C[C@@H]1O [TOBRAMYCIN]	0.5 to 1 µg/mL (≈ 1.07 to 2.14 µM)	4 to 8 µg/mL (≈ 8.56 to 17.1 µM)	32 µg/mL (≈ 68.4 µM)	0.5 µg/mL (≈ 1.07 µM)	64 µg/mL (≈ 137 µM)	–	0.5 µg/mL (≈ 1.07 µM)	0.25 to 0.5 µg/mL (≈ 0.535 to 1.07 µM)	128 µg/mL (≈ 274 µM)	< 0.25 µg/mL	< 0.25 µg/mL	–	< 0.25 µg/mL	1 µg/mL (≈ 2.14 µM)	64 µg/mL (≈ 137 µM)
